Tested on: adult patients with advanced non-haematological malignancies
Experiment: Safety and tolerability
Format: in vivo, human
In short: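 Patients on milled oral capsules, fasted, in 28-day cycles. AEs and SAEs recorded from first dose through 30 days after last dose. Graded by NCI CTCAE v4.03 and coded to MedDRA v19.0. Relatedness to study drug judged by investigator.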

CC(C)n1nc(-c2ccc3oc(N)nc3c2)c2c(N)ncnc21 [TAK-228, Sapanisertib]
4 (67) n (%): Drug-related AE: Fatigue (QD 4 mg (n=6))
4 (24) n (%): Drug-related AE: Rash (maculopapular) (QD Total (n=17))
5 (71) n (%): Drug-related AE (QW 20 mg (n=7))
12 (71) n (%): Grade ≥3 AE (QD Total (n=17))
12%: Grade ≥3 AE: Fatigue (QD arm) | Grade ≥3 AE: Hyperglycaemia (QD arm) | Grade ≥3 AE: Hyponatraemia (QD arm) | Grade ≥3 AE: macular rash (QD arm)
4 (57) n (%): Drug-related AE: Diarrhoea (QW 20 mg (n=7))
5 (83) n (%): Drug-related grade ≥3 AE (QD 4 mg (n=6))
2 (18) n (%): Drug-related AE: Abdominal pain (QD 3 mg (n=11)) | Drug-related AE: Diarrhoea (QD 3 mg (n=11)) | Drug-related AE: Hyperglycaemia (QD 3 mg (n=11))
4 (36) n (%): Drug-related AE: Nausea (QD 3 mg (n=11)) | Drug-related AE: Pruritus (QD 3 mg (n=11)) | Drug-related AE: Rash (maculopapular) (QD 3 mg (n=11))
3 (18) n (%): Drug-related AE: Abdominal pain (QD Total (n=17)) | Drug-related AE: Hyperglycaemia (QD Total (n=17)) | Drug-related AE: Rash (QD Total (n=17)) | Drug-related AE: Stomatitis (QD Total (n=17))
10 (91) n (%): Drug-related AE (QD 3 mg (n=11))
1 (17) n (%): AE resulting in TAK-228 discontinuation (QD 4 mg (n=6)) | Drug-related AE: Abdominal pain (QD 4 mg (n=6)) | Drug-related AE: Hyperglycaemia (QD 4 mg (n=6)) | Drug-related AE: Nausea (QD 4 mg (n=6)) | Drug-related AE: Vomiting (QD 4 mg (n=6)) | Grade ≥3 AE: Hyperglycaemia (QD 4 mg (n=6)) | Grade ≥3 AE: Hyponatraemia (QD 4 mg (n=6)) | Grade ≥3 AE: Rash macular (QD 4 mg (n=6)) | On-study deaths (QD 4 mg (n=6))
1 (9) n (%): Drug-related AE: Rash (QD 3 mg (n=11)) | Drug-related AE: Stomatitis (QD 3 mg (n=11)) | Drug-related AE: Vomiting (QD 3 mg (n=11)) | Grade ≥3 AE: Abdominal pain (QD 3 mg (n=11)) | Grade ≥3 AE: Blood phosphorus decreased (QD 3 mg (n=11)) | Grade ≥3 AE: Diarrhoea (QD 3 mg (n=11)) | Grade ≥3 AE: Hyperglycaemia (QD 3 mg (n=11)) | Grade ≥3 AE: Hyponatraemia (QD 3 mg (n=11)) | Grade ≥3 AE: Rash macular (QD 3 mg (n=11))
6 (100) n (%): Drug-related AE (QD 4 mg (n=6)) | Grade ≥3 AE (QD 4 mg (n=6))
1 (6) n (%): AE resulting in TAK-228 discontinuation (QD Total (n=17)) | Grade ≥3 AE: Abdominal pain (QD Total (n=17)) | Grade ≥3 AE: Blood phosphorus decreased (QD Total (n=17)) | Grade ≥3 AE: Diarrhoea (QD Total (n=17)) | On-study deaths (QD Total (n=17))
16 (94) n (%): Drug-related AE (QD Total (n=17))
7 (41) n (%): Drug-related AE: Pruritus (QD Total (n=17))
2 (33) n (%): Drug-related AE: Decreased appetite (QD 4 mg (n=6)) | Drug-related AE: Rash (QD 4 mg (n=6)) | Drug-related AE: Stomatitis (QD 4 mg (n=6)) | Grade ≥3 AE: Fatigue (QD 4 mg (n=6)) | SAE (QD 4 mg (n=6))
10 (59) n (%): Drug-related AE: Fatigue (QD Total (n=17)) | Drug-related grade ≥3 AE (QD Total (n=17))
5 (29) n (%): Drug-related AE: Decreased appetite (QD Total (n=17)) | Drug-related AE: Diarrhoea (QD Total (n=17)) | Drug-related AE: Nausea (QD Total (n=17)) | SAE (QD Total (n=17))
5 (46) n (%): Drug-related grade ≥3 AE (QD 3 mg (n=11))
6 (55) n (%): Drug-related AE: Fatigue (QD 3 mg (n=11)) | Grade ≥3 AE (QD 3 mg (n=11))
3 (50) n (%): Drug-related AE: Diarrhoea (QD 4 mg (n=6)) | Drug-related AE: Pruritus (QD 4 mg (n=6))
3 (27) n (%): Drug-related AE: Decreased appetite (QD 3 mg (n=11)) | SAE (QD 3 mg (n=11))
59%: Asthaenic conditions, patients (QD arm) | Drug-related AE of any grade: fatigue (QD arm) | Incidence of grade ≥3 drug-related AEs (QD milled TAK-228)
29%: Drug-related AE of any grade: decreased appetite (QD arm) | Drug-related AE of any grade: diarrhoea (QD arm) | Drug-related AE of any grade: nausea (QD arm) | SAEs, patients (QD arm)
0 n (%): AE resulting in TAK-228 discontinuation (QD 3 mg (n=11)) | Drug-related SAE (QD 3 mg (n=11)) | Grade ≥3 AE: Anaemia (QD 3 mg (n=11)) | Grade ≥3 AE: Fatigue (QD 3 mg (n=11)) | On-study deaths (QD 3 mg (n=11)) | Drug-related AE: Rash (maculopapular) (QD 4 mg (n=6)) | Drug-related SAE (QD 4 mg (n=6)) | Grade ≥3 AE: Abdominal pain (QD 4 mg (n=6)) | Grade ≥3 AE: Anaemia (QD 4 mg (n=6)) | Grade ≥3 AE: Blood phosphorus decreased (QD 4 mg (n=6)) | Grade ≥3 AE: Diarrhoea (QD 4 mg (n=6)) | Drug-related SAE (QD Total (n=17)) | Grade ≥3 AE: Anaemia (QD Total (n=17)) | AE resulting in TAK-228 discontinuation (QW 20 mg (n=7))
41%: Drug-related AE of any grade: pruritus (QD arm)
1 (14) n (%): Drug-related AE: Asthaenia (QW 20 mg (n=7)) | Drug-related AE: Decreased appetite (QW 20 mg (n=7)) | Drug-related AE: Dehydration (QW 20 mg (n=7))
2 (12) n (%): Drug-related AE: Vomiting (QD Total (n=17)) | Grade ≥3 AE: Fatigue (QD Total (n=17)) | Grade ≥3 AE: Hyperglycaemia (QD Total (n=17)) | Grade ≥3 AE: Hyponatraemia (QD Total (n=17)) | Grade ≥3 AE: Rash macular (QD Total (n=17))
